Assays:
Human alphaherpesvirus 3 [1] = experiment: Antiviral activity against 07/1 strain of VZV in HEL ([…]) cells.; type: functional, organism-based
Procedure, shortened: (§1)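 Inhibition of virus-induced cytopathicity. HSV-1 and HSV-2 were tested in E6SM cells; VZV and CMV in HEL cells. Confluent monolayers were inoculated with 100 CCID50 of virus. After 1–2 h adsorption, residual virus was removed and compound was added at serial concentrations (400, 200, 100, ... μg/mL). Cytopathicity was scored once untreated infected controls reached complete CPE.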

[2] = test system: Human immunodeficiency virus 1; experiment: Antiviral activity against HIV-1 (IIIB) in CEM (human leukemia) cells.; type: functional, organism-based; conditions: ccrf-cem
Procedure, shortened: (§2)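 Human CEM cells (~3 × 10^5 cells/mL) were infected with 100 CCID50 per mL of HIV-1 (IIIB) or HIV-2 (ROD) and seeded into wells containing compound dilutions. After 4 days at 37 °C, syncytium (giant cell) formation was examined microscopically.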

[3] = Antiviral activity against KOS strain of HSV-1 in E6SM cells.; type: functional, cell-based, herpes simplex virus; procedure, shortened: as §1
Cytomegalovirus [4] = experiment: Antiviral activity against AD169 strain of cytomegalovirus (CMV) in HEL ([…]) cells.; type: functional, organism-based; procedure, shortened: as §1
Cytomegalovirus [5] = experiment: Antiviral activity against Davis strain of cytomegalovirus (CMV) in HEL ([…]) cells.; type: functional, organism-based; procedure, shortened: as §1
[6] = test system: Moloney murine sarcoma virus; experiment: Antiviral activity against murine sarcoma virus; type: functional, organism-based
Procedure, shortened: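 Murine C3H/3T3 embryo fibroblasts were seeded at 5 × 10^5 cells/mL. After 24 h, cells were infected with 80 focus-forming units of MSV (from mouse tumours) for 90–120 min at 37 °C. Medium was then replaced by fresh medium containing varied compound concentrations, and MSV-induced transformation was the read-out.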

[7] = Antiviral activity against vaccinia virus in HEL ([…]) cells.; type: functional, cell-based
[8] = Antiviral activity against G strain of HSV-2 in E6SM cells.; type: functional, cell-based, herpes simplex virus; procedure, shortened: as §1
Human alphaherpesvirus 3 [9] = experiment: Antiviral activity against OKA strain of VZV in HEL ([…]) cells.; type: functional, organism-based; set-up: unit not given here; procedure, shortened: as §1
CCRF-CEM = experiment: Cytotoxicity against CEM (human lymphoblastic leukemia) cells in vitro.; type: functional
[10] = test system: Human immunodeficiency virus 2; experiment: Antiviral activity against HIV-2 (ROD) in CEM (human leukemia) cells.; type: functional, organism-based; conditions: ccrf-cem; procedure, shortened: as §2
[11] = Antiviral activity against KOS strain of HSV-1; ND=No data; type: functional, herpes simplex virus
Procedure, shortened: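 Confluent E6SM cell cultures in 96-well plates were inoculated with 100 CCID50 virus. After 1–2 h adsorption, inoculum was removed and test compound was added at 400, 200, 100, ... µg/mL.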

| SMILES | EC50 (Human alphaherpesvirus 3 [1]) [uM ml-1] | EC50 [2] [uM ml-1] | EC50 [3] [uM ml-1] | EC50 (Cytomegalovirus [4]) [uM ml-1] | EC50 (Cytomegalovirus [5]) [uM ml-1] | EC50 [6] [uM ml-1] | EC50 [7] [uM ml-1] | EC50 [8] [uM ml-1] | EC50 (Human alphaherpesvirus 3 [9]) | CC50 (CCRF-CEM) [µM] | EC50 [10] [uM ml-1] | EC50 [11] [uM ml-1] |
| --- | --- | --- | --- | --- | --- | --- | --- | --- | --- | --- | --- | --- |
| CCOC(=O)Cc1c(N)nc(N)n(CCOCP(=O)(O)O)c1=O | > 0.15 | > 0.3 | > 1.2 | > 0.15 | > 0.15 | 0.011 | > 1.2 | > 1.2 | > 0.15 | > 300 | 0.11 |  |
| Nc1nc(N)c(Cc2ccccc2)c(OCCOCP(=O)(O)O)n1 | > 0.15 | > 0.3 | > 1.2 | > 0.15 | > 0.15 | > 1.12 | > 1.2 |  | > 0.15 | > 300 | > 0.3 |  |
| N#CCc1c(N)nc(N)nc1OCCOCP(=O)(O)O | 0.11 | > 0.3 | > 1.2 | > 0.15 | > 0.15 | 0.3 | > 1.2 | > 1.2 | 0.14 | > 300 | > 0.3 |  |
| Nc1nc(N)c(Br)c(OCCOCP(=O)(O)O)n1 | > 0.15 | 0.0073 | 0.7 | > 0.15 |  | 0.007 | 0.7 | 0.7 |  | > 300 | 0.0095 |  |
| Nc1nc(N)n(CCOCP(=O)(O)O)c(=O)c1-c1ccccc1 | > 0.15 | > 0.3 | > 1.2 | > 0.15 | > 0.15 | > 1.12 | > 1.2 | > 1.2 | > 0.15 | > 300 | > 0.3 |  |
| C=CCc1c(N)nc(N)n(CCOCP(=O)(O)O)c1=O | > 0.15 | > 0.3 | > 1.2 | > 0.15 | > 0.15 | > 1.12 | > 1.2 | 0.77 | > 0.15 | > 300 | > 0.3 |  |
| C=CCc1c(N)nc(N)nc1OCCOCP(=O)(O)O | > 0.15 | > 0.3 | > 1.2 | > 0.15 | > 0.15 | > 1.12 | > 1.2 | 0.79 | > 0.15 | > 300 | > 0.3 |  |
| Nc1nc(N)c(Cl)c(OCCOCP(=O)(O)O)n1 |  | 0.0031 | > 1.2 | > 0.12 | > 0.6 | 0.0028 | > 1.2 | > 1.2 |  | 300 | 0.0044 |  |
| Nc1nc(N)n(CCOCP(=O)(O)O)c(=O)c1CC(=O)O | > 0.15 | > 0.3 | > 1.2 | > 0.15 | > 0.15 | 0.082 | > 1.2 | > 1.2 | > 0.15 | > 300 | > 0.3 |  |
| Nc1nc(N)n(CCOCP(=O)(O)O)c(=O)c1Cc1ccccc1 | > 0.15 | > 0.3 | > 1.2 | > 0.15 | > 0.15 | > 1.12 | > 1.2 | > 1.2 | > 0.15 | > 300 | > 0.3 |  |
| Nc1nc(N)c(-c2ccccc2)c(OCCOCP(=O)(O)O)n1 | > 0.15 | > 0.3 | > 1.2 | > 0.15 | > 0.15 | > 1.12 | > 1.2 | > 1.2 | > 0.15 | > 300 | > 0.3 |  |
| Nc1nc(N)c(CC(=O)O)c(OCCOCP(=O)(O)O)n1 | > 0.15 | > 0.3 | > 1.2 | > 0.15 | > 0.15 | 0.046 | > 1.2 | > 1.2 | > 0.15 | > 300 | > 0.3 |  |
| Nc1cc(OCCOCP(=O)(O)O)nc(N)n1 | 0.0095 | 0.003 | 0.025 | > 0.19 | > 0.19 | 0.00015 | 0.18 | 0.033 | 0.0045 | 42 | 0.0016 |  |
| Cc1c(N)nc(N)nc1OCCOCP(=O)(O)O | 0.042 | 0.00043 | > 1.2 | > 0.15 | > 0.15 | 0.00022 | > 1.2 | > 1.2 | 0.018 | 15 | 0.00031 |  |
| Nc1cc(OC[C@H](CO)OCP(=O)(O)O)nc(N)n1 | 0.00024 | > 0.014 | 0.0048 | 0.13 | 0.12 | > 0.0027 | 0.0065 | 0.017 | 0.00017 | 23 | 0.014 |  |
| CCOC(=O)Cc1c(N)nc(N)nc1OCCOCP(=O)(O)O | > 0.15 | > 0.3 | > 1.2 | > 0.15 | > 0.15 | 0.035 | > 1.2 | > 1.2 | > 0.15 | > 300 | 0.078 |  |
| Nc1nc(N)c(C2CC2)c(OCCOCP(=O)(O)O)n1 |  | > 0.3 |  |  |  | > 1.12 |  |  |  | > 300 | > 0.3 | > 1.2 |
| Nc1nc(N)n(CCOCP(=O)(O)O)c(=O)c1C1CC1 | > 0.15 | > 0.3 | > 1.2 | > 0.15 |  | > 1.12 | > 1.2 | > 1.2 |  | > 300 | > 0.3 |  |
| N#CCc1c(N)nc(N)n(CCOCP(=O)(O)O)c1=O | 0.084 | > 0.3 | > 1.2 | > 0.15 | > 0.15 | 0.3 | > 1.2 | > 1.2 | > 0.15 | > 300 | > 0.3 |  |
| Cc1c(N)nc(N)n(CCOCP(=O)(O)O)c1=O | > 0.15 | > 0.3 | > 1.2 | > 0.15 |  | > 1.12 | > 1.2 | > 1.2 |  | > 300 | > 0.3 |  |
| Nc1ncnc2c1ncn2CCOCP(=O)(O)O [ADEFOVIR] |  | 0.0033 | 0.024 | 0.1 | 0.27 | 0.0022 | > 0.17 | 0.024 |  | 56 | 0.0066 |  |
| C[C@H](Cn1cnc2c(N)ncnc21)OCP(=O)(O)O [TENOFOVIR ANHYDROUS] | 0.17 | 0.0012 | > 0.17 | > 0.17 | > 0.17 | 0.0046 | > 0.17 | > 0.17 |  | 410 | 0.0014 |  |
